Data set [1] deals with Mus musculus. The data set can be described thus: Antidepressant activity in mouse assessed as decrease in immobility at 50 mg/kg, po administered 30 mins prior to testing by tail suspension test relative to vehicle control. Type of data set: functional. More on the design: scale not given: the % may be the effect or the level left. In short, it runs like this: (§1)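 Oral doses of 10–50 mg/kg (three doses) were given once, 30 min before testing. Mice were hung by adhesive tape 1 cm from the tail tip, 75 cm above the tabletop. Immobility was recorded for 5 min, scored blind, 10–12 mice per group, against vehicle controls. One-way ANOVA with Scheffe post hoc test; p<0.05 significant.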

The target of data set [2] is 5-hydroxytryptamine receptor 7 (Homo sapiens) (UniProt P34969). The data set can be described thus: Displacement of [3H]LSD from human recombinant 5HT7 receptor expressed in CHO cells at 10 uM after 120 mins by liquid scintillation counting. Type of data set: cell-based. In short, it runs like this:
(§2)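 Radioligand binding panel run by a contract lab (CEREP). Percent inhibition of specific radioligand binding was measured at a single primary test concentration of 10.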
For orientation: In a radioligand displacement assay an active substance lowers the binding of a labelled ligand.

Data set [3] in a line: Tmax in Sprague-Dawley rat at 10 mg/kg, po. It is filed as ADME, organism-based. More on the design: dose 10 mg/kg, route oral. As to conditions: in vivo. In outline:
(§3)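 Male SD rats, three per group, fasted overnight until 6 h post-dose, received a single oral dose of 10 mg/kg. Heparinized blood was drawn at 5, 15 and 30 min and at 1, 2, 4, 6, 8, 12 and 24 h. Plasma was frozen and analysed by LC/MS/MS for Cmax, Tmax, terminal t1/2 and AUC0-inf.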

Data set [4] can be described thus: AUC (0 to infinity) in Sprague-Dawley rat at 10 mg/kg, po. Type of data set: ADME, organism-based. More on the design: time infinity, dose 10 mg/kg, route oral. As to conditions: plasma. In short, it runs like this:
as §3

A short description of data set [5]: Cmax in Sprague-Dawley rat at 10 mg/kg, po. As to conditions: in vivo. More on the design: dose 10 mg/kg, route oral. Type of data set: ADME, organism-based. In outline:
as §3

Data set [6] can be described thus: Oral bioavailability in Sprague-Dawley rat at 10 mg/kg. It is filed as ADME, organism-based. As to conditions: in vivo. In short, it runs like this: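 Bioavailability in male SD rats (n=3 per group, fasted overnight to 6 h post-dose) came from a 10 mg/kg oral dose and a 1 mg/kg iv dose via the femoral vein. Plasma drug levels over time were measured by LC/MS/MS.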

Data set [7] can be described thus: Elimination half life in Sprague-Dawley rat at 1 mg/kg, iv. It is filed as ADME, organism-based. More on the design: dose 1 mg/kg, route intravenous. As to conditions: in vivo, read-out: beta t1/2 (converted). In short, it runs like this: (§4)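 Male SD rats, three per group, fasted overnight until 6 h after dosing, were given a single 1 mg/kg iv dose into the femoral vein. Blood was sampled at 5, 15 and 30 min and at 1, 2, 4 and 6 h. Plasma was stored frozen and assayed by LC/MS/MS.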

Data set [8] is described as follows: Elimination half life in Sprague-Dawley rat at 10 mg/kg, po. It is filed as ADME, organism-based. Set-up: dose 10 mg/kg, route oral. As to conditions: in vivo, read-out: beta t1/2 (converted). In outline:
as §3

The target in data set [9] is Adrenergic receptor alpha-1 (Rattus norvegicus) (UniProt P15823+P23944+P43140). The data set can be described thus: Displacement of [3H]Prazosin from rat alpha1 adrenergic receptor at 10 uM after 60 mins by liquid scintillation counting. In short, it runs like this:
as §2

The target in data set [10] is D(3) dopamine receptor (Homo sapiens) (UniProt P35462). The data set can be described thus: Displacement of [3H]Methylspiperone from human recombinant dopamine D3 receptor expressed in CHO cells at 10 uM after 60 mins by liquid scintillation counting. It is filed as cell-based. In outline: as §2
The target in data set [11] is 5-hydroxytryptamine receptor 2A (Homo sapiens) (UniProt P28223). The data set is described as follows: Displacement of [3H]Ketanserin from human recombinant 5HT2A receptor expressed in CHO cells at 10 uM after 15 mins by liquid scintillation counting. It is filed as cell-based. In short, it runs like this: as §2
Data set [12] deals with Adrenergic receptor alpha-2 (Rattus norvegicus) (UniProt P22086+P19328+P22909). The data set is described as follows: Displacement of [3H]RX821002 from rat alpha2 adrenergic receptor at 10 uM after 30 mins by liquid scintillation counting. In outline:
as §2

For data set [13], the target named is T1, D(1A) dopamine receptor (Homo sapiens, UniProt P21728). The data set can be described thus: Displacement of [3H]SCH23390 from dopamine D1 receptor at 10 uM. In short, it runs like this:
as §2

Data set [14] has as its target T2, Muscarinic acetylcholine receptor M2 (Homo sapiens) (UniProt P08172).
T2 sequence (whole entry): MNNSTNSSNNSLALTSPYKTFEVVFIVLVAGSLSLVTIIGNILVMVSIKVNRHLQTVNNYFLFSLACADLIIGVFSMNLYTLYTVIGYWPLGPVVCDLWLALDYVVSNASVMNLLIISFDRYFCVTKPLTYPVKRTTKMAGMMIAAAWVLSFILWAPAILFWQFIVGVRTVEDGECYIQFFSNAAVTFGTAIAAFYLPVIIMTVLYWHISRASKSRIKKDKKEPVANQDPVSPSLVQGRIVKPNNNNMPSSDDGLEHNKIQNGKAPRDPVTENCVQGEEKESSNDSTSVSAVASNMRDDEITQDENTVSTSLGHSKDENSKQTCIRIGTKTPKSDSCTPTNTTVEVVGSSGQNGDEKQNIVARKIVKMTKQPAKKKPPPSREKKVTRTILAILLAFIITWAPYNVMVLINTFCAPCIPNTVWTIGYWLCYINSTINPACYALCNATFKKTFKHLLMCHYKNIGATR
The data set is described as follows: Displacement of [3H]AF-DX384 from M2 receptor at 10 uM. In short, it runs like this: as §2

Data set [15] has as its target Adrenergic receptor alpha-1 (Rattus norvegicus, UniProt P15823+P23944+P43140). The data set is described as follows: Displacement of [3H]Prazosin from rat alpha1 adrenergic receptor after 60 mins by liquid scintillation counting. In short, it runs like this:
(§5)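 A primary screen at a single concentration was run first; compounds giving >80% inhibition of radioligand binding went on to full concentration–response curves to obtain IC50 (CEREP contract assay).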

The subject of data set [16] is Mus musculus. The data set can be described thus: Antidepressant activity in mouse assessed as decrease in immobility at 20 mg/kg, po administered 30 mins prior to testing by tail suspension test relative to vehicle control. More on the design: scale not given: the % may be the effect or the level left. It is filed as functional. In short, it runs like this: as §1

Data set [17] concerns the target Histamine H1 receptor (Cavia porcellus) (UniProt P31389). The data set can be described thus: Displacement of [3H]Pyrilamin from guinea pig histamine H1 receptor at 10 uM after 10 mins by liquid scintillation counting. In outline:
as §2

Data set [18] can be described thus: Cmax in Sprague-Dawley rat at 1 mg/kg, iv. It is filed as ADME, organism-based. As to conditions: in vivo. Set-up: dose 1 mg/kg, route intravenous. In short, it runs like this:
as §4

Data set [19] concerns the target Sodium-dependent noradrenaline transporter (Homo sapiens, UniProt P23975). The data set is described as follows: Inhibition of [3H]noradrenaline uptake at human NET expressed in HEK293 cells after 10 mins by scintillation counting.
Data set [20] has as its target Sodium-dependent serotonin transporter (Homo sapiens, UniProt P31645). The data set can be described thus: Inhibition of [3H]serotonin uptake at human SERT expressed in HEK293 cells after 10 min by scintillation counting.
Data set [21] deals with 5-hydroxytryptamine receptor 6 (Homo sapiens) (UniProt P50406). The data set is described as follows: Displacement of [3H]LSD from human recombinant 5HT6 receptor expressed in HEK293 cells at 10 uM after 60 mins by liquid scintillation counting. It is filed as cell-based. In short, it runs like this: as §2
In data set [22] the target is D(2) dopamine receptor (Homo sapiens) (UniProt P14416). The data set can be described thus: Displacement of [3H]Methylspiperone from dopamine D2 receptor at 10 uM. In outline: as §2
Data set [23] can be described thus: AUC (0 to infinity) in Sprague-Dawley rat at 1 mg/kg, iv. It is filed as ADME, organism-based. Set-up: time infinity, dose 1 mg/kg, route intravenous. As to conditions: plasma. In outline: as §4
Data set [24] deals with T1, D(1A) dopamine receptor. The data set can be described thus: Displacement of [3H]SCH23390 from dopamine D1 receptor. In outline:
as §5

T1 sequence (P21728 whole entry): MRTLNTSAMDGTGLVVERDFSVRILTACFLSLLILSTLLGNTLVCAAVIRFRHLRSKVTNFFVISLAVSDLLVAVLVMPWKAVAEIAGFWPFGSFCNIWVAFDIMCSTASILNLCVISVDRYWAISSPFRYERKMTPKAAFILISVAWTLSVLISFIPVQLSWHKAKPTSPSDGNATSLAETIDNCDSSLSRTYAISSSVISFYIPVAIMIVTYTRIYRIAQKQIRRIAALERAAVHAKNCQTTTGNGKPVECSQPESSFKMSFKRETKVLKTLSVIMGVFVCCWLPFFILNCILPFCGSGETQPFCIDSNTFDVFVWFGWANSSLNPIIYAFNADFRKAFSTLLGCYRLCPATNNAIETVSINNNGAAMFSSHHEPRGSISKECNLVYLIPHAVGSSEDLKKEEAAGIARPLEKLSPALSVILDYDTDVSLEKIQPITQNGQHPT
Chain of 5-hydroxytryptamine receptor 2A (Homo sapiens) (P28223 whole entry): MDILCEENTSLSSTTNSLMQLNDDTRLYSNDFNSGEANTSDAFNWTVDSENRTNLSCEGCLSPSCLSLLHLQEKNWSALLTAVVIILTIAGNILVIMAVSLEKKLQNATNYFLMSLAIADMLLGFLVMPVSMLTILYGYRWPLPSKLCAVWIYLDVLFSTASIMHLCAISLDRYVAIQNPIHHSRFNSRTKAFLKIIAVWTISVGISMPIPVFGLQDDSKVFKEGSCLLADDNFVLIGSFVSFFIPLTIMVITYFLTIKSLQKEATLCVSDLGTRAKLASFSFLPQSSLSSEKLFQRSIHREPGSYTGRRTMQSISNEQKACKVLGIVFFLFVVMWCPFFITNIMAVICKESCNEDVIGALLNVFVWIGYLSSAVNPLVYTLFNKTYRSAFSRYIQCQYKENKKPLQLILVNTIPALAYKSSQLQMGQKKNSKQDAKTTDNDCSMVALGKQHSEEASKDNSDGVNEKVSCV
Chain of Sodium-dependent noradrenaline transporter (P23975 whole entry): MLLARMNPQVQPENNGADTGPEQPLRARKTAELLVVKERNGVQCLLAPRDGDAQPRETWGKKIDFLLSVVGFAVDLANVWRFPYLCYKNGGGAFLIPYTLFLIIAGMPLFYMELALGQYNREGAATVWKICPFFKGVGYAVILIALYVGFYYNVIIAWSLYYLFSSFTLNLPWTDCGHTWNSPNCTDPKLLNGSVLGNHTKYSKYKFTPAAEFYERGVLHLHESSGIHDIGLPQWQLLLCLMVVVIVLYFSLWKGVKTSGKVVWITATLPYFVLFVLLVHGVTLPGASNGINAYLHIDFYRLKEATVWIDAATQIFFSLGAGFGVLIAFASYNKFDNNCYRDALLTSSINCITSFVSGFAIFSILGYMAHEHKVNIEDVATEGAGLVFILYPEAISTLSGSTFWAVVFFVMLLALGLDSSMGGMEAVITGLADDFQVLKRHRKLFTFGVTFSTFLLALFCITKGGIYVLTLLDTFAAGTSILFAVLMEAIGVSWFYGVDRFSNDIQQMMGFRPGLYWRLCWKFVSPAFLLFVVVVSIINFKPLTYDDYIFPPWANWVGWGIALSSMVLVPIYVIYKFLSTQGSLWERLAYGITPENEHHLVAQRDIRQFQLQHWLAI
Chain of 5-hydroxytryptamine receptor 6 (Homo sapiens) (P50406 whole entry): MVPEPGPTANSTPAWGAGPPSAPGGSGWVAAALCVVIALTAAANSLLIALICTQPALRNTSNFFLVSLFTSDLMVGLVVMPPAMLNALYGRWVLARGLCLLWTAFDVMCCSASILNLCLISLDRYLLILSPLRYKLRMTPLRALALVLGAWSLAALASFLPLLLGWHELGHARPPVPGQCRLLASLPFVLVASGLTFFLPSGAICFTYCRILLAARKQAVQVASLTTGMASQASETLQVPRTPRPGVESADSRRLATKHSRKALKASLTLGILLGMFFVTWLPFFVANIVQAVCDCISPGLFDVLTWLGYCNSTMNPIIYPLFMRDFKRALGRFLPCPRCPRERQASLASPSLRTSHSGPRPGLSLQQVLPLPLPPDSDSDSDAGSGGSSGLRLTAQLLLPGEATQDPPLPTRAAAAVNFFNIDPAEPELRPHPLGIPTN
Chain of D(3) dopamine receptor (Homo sapiens) (P35462 whole entry): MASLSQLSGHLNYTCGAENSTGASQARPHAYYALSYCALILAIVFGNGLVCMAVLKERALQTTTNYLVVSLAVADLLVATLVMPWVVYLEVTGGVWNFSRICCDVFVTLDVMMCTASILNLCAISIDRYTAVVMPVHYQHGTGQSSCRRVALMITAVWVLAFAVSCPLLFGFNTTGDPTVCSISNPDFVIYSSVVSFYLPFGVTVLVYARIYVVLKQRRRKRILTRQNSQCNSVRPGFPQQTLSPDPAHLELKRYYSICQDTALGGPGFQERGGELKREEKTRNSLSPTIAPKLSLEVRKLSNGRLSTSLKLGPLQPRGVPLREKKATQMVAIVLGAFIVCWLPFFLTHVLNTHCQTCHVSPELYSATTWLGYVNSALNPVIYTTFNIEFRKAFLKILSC
Chain of 5-hydroxytryptamine receptor 7 (Homo sapiens) (P34969 whole entry): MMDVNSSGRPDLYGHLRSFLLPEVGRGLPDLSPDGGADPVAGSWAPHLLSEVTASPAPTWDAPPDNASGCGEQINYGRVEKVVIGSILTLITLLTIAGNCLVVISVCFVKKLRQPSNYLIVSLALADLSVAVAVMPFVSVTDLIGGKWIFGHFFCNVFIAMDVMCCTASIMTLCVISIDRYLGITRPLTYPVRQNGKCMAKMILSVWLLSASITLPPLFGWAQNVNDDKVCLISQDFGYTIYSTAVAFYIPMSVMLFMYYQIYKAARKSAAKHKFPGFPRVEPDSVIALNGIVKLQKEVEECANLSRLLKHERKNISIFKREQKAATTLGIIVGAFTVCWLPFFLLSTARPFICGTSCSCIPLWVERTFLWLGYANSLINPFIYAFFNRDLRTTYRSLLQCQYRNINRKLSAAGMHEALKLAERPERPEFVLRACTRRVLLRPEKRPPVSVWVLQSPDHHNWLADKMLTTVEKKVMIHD
Chain of D(2) dopamine receptor (Homo sapiens) (P14416 whole entry): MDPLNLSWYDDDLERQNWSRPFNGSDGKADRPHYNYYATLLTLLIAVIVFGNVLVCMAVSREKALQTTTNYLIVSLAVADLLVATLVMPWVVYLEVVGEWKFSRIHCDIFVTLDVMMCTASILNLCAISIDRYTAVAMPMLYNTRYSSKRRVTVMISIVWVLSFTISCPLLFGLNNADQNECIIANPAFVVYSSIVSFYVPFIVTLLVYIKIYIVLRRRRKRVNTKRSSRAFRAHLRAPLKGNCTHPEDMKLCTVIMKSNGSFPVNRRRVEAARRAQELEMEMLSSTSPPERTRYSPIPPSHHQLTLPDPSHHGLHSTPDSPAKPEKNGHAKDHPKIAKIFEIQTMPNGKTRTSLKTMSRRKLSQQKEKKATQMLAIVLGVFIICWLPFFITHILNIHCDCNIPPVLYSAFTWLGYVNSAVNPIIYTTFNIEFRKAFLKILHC
Chain of Histamine H1 receptor (Cavia porcellus) (P31389 whole entry): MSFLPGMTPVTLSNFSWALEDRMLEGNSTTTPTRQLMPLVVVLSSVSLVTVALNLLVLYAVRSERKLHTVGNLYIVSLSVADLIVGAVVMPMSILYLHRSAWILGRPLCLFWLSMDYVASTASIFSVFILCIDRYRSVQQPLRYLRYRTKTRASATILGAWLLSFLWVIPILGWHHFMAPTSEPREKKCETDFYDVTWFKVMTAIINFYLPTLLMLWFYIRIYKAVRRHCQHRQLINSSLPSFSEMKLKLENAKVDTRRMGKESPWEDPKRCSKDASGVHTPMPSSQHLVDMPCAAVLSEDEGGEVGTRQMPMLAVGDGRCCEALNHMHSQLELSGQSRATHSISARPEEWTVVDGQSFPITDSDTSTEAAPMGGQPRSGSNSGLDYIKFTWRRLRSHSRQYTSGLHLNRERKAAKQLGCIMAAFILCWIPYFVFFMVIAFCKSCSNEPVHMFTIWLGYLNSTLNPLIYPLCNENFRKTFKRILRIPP
Chain of Sodium-dependent serotonin transporter (P31645 whole entry): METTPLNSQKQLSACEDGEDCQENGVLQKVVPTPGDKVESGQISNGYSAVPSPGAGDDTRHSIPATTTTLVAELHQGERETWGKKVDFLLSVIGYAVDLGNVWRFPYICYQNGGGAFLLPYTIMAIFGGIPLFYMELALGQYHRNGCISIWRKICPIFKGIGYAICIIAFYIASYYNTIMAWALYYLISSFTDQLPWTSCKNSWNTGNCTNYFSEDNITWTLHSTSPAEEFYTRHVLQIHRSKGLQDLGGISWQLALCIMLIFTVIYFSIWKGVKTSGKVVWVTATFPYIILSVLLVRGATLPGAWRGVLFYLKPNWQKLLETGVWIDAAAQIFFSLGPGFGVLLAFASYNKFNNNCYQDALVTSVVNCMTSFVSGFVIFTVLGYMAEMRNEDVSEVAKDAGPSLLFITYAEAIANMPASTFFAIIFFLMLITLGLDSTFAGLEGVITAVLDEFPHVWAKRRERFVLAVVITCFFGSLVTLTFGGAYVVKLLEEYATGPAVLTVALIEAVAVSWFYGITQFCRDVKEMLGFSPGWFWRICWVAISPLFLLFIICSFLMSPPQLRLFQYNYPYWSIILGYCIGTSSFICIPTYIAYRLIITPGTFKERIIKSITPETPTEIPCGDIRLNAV

For orientation: inhibition means the change of the read-out against control, counted positive when it falls. One may read the Tmax as the time from dosing to the highest level. By AUC(0-inf) is commonly meant the area under the concentration-time curve extrapolated to infinity. Broadly, the Cmax is the maximum level reached in the sampled fluid or tissue. For orientation: bioavailability means the share of a dose that reaches the circulation, judged against a reference dose that is usually intravenous. For orientation: IC50 means the concentration needed to halve the response being measured. For the molecule `OC(CCN1CCC(O)(Cc2ccccc2)CC1)c1ccc(Cl)c(Cl)c1` (racemic), the Activity in [1] is 64%; in data set [16], 42%. The inhibition came to 19.2% in [2]; 84.3% in [9]; 4.6% in data set [10]; 0.9% in data set [11]; 43.5% in [12]; 47.9% in data set [13]. Also, the inhibition in data set [14] came out at 16.5%; in data set [17], 12.5%; in [21], 14.8%; in data set [22] it was 19.2%. Moreover, in data set [3], the time to peak (Tmax) amounted to 0.7 h. Besides, the AUC(0-inf) in [4] is 5440 ng·h/mL; in data set [23], 1230 ng·h/mL. The Cmax in data set [5] worked out at 897 ng/mL; in data set [18], 750 ng/mL. Moreover, the bioavailability in data set [6] came to 44.1%. Besides, the figures for the half-life in [7] and in data set [8] were 2.3 h and 2.9 h, respectively. Moreover, the concentration for half-maximal inhibition (IC50) in [15] was determined as 8 µM; in [19] it was 0.265 µM; in data set [20], 0.337 µM.
As for `COc1ccc2cc(C(O)CCN3CC=C(Cc4ccccc4)CC3)ccc2c1Cl` (racemic), the values for the Activity in [1] and in data set [16] were 57% and 42%, respectively. Also, the inhibition turned out to be 5.8% in data set [2]; 45.6% in [9]; 11.3% in data set [10]; 15.6% in data set [11]; 32.9% in [12]; 27.1% in data set [13]. In addition, the inhibition was 12.9% in data set [14], 10.6% in data set [17], -0.9% in [21] and -0.5% in data set [22]. In addition, the IC50 in [19] was 0.42 µM; in data set [20], 0.265 µM.
As for `OC(CCN1CC=C(Cc2ccccc2)CC1)c1ccc(Cl)c(Cl)c1` (racemic), the values for the Activity in [1] and in [16] were 35% and 51%, respectively. The inhibition in data set [2] was found to be 0.5%; in data set [9] it was 35.6%; in [10] it was 10.3%; in [11], 4.8%; in data set [12], 16.2%; in [13], 33.3%. Also, the inhibition in [14] stood at 7.9%; in data set [17] it was 31.2%; in data set [21] it was 1.9%; in data set [22], 31.4%. Also, the IC50 in [19] worked out at 0.178 µM; in [20], 0.425 µM.
In the case of `OC(CCN1CC=C(Cc2ccccc2)CC1)c1cc2ccccc2s1` (racemic), the Activity is 34% in data set [1] and 21% in [16]. Further, the inhibition came to 43.5% in data set [2]; 0.8% in [9]; 1.2% in data set [10]; 31.5% in data set [11]; 32.5% in data set [12]; 85.6% in data set [13]. The inhibition in [14] amounted to 6.5%; in data set [17], 0.1%; in [21], 53.7%; in [22], 10.8%. In addition, the IC50 amounted to 0.327 µM in data set [19], 0.255 µM in [20] and 9.65 µM in [24].
`OC(CCN1CC=C(Cc2ccccc2)CC1)c1csc2ccccc12` (racemic): the figures for the Activity in data set [1] and in data set [16] were 64% and 51%, respectively. In addition, the inhibition in data set [2] was 29.7%; in data set [9], 51.2%; in data set [10], 3.5%; in [11] it was 42.6%; in [12], 27.3%; in data set [13], 35.6%. Besides, the inhibition in data set [14] came to 3.7%; in data set [17], 45.3%; in data set [21], 16.8%; in data set [22] it was 4.3%. The Tmax in [3] was found to be 0.5 h. In addition, the AUC(0-inf) in data set [4] stood at 5720 ng·h/mL; in data set [23], 1020 ng·h/mL. For the same molecule, the highest concentration (Cmax) is 923 ng/mL in data set [5] and 653 ng/mL in [18]. In data set [6], the bioavailability came to 55.8%. For the same molecule, the half-life in data set [7] is 2.5 h; in data set [8], 3.5 h. The values for the IC50 in data set [19] and in data set [20] were 0.385 µM and 0.171 µM, respectively.

These data come from ChEMBL document CHEMBL2046296, “Synthesis and antidepressant activity of arylalkanol-piperidine derivatives as triple reuptake inhibitors” (Eur J Med Chem, 2012).
